The results in this text go back to publication PMC1182329 (Nucleic Acids Research, 2005).

One experiment deals with TAR-RNA. Nature of the experiment: Gel retardation assay. In kind it is binding, HIV-1. Particulars: compared with PNATAR–penetratin and PNATAR–tat conjugates; data not shown.
Experiment [1] relates to VSV-G pseudotyped HIV-1 virions. Conditions: 1 h.
Experiment [2] deals with VSV-G pseudotyped HIV-1 in CEM cells.
The test system of the next experiment is CEM cells. Nature of the experiment: Uptake kinetics with 125I-labeled conjugates. In kind it is cell-based. Conditions: slope of Hill plot of uptake data, 125I-labeled conjugate, room temperature, 30 s. Summed up:
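125I-labeled conjugate purified by gel filtration and C18 reverse phase, quantified at A260, and specific radioactivity set with unlabeled conjugate. 1 × 10^6 CEM cells exposed to varying concentrations at room temperature for 30 s, then filtered on glass fiber, washed with PBS. Internalized conjugate measured by gamma counting from specific radioactivity; nH taken from Hill plot slope.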

Read-outs that look alike come from different tables or passages of the source.

Turning to Ac-Cys-TCC-CAG-GCT-CAG-ATC-T [PNATAR], the “binding pattern to TAR-RNA in gel shift assay” value in the experiment on TAR-RNA was “same binding pattern”.

Compound `CC(=O)N[C@@H](CSSC[C@H](N)C(=O)NCC(=O)N[C@@H](CCCNC(=N)N)C(=O)N[C@@H](CCCCN)C(=O)N[C@@H](CCCCN)C(=O)N[C@@H](CCCNC(=N)N)C(=O)N[C@@H](CCCNC(=N)N)C(=O)N[C@@H](CCC(N)=O)C(=O)N[C@@H](CCCNC(=N)N)C(=O)N[C@@H](CCCNC(=N)N)C(=O)N[C@@H](CCCNC(=N)N)C(=O)N1CCC[C@H]1C(=O)N1CCC[C@H]1C(=O)N[C@@H](CCC(N)=O)C(=O)O)C(=O)NCCN(CC(=O)NCCN(CC(=O)NCCN(CC(=O)NCCN(CC(=O)NCCN(CC(=O)NCCN(CC(=O)NCCN(CC(=O)NCCN(CC(=O)NCCN(CC(=O)NCCN(CC(=O)NCCN(CC(=O)NCCN(CC(=O)NCCN(CC(=O)NCCN(CC(=O)NCCN(CC(=O)NCCN(CC(N)=O)C(=O)Cn1cc(C)c(=O)[nH]c1=O)C(=O)Cn1ccc(N)nc1=O)C(=O)Cn1cc(C)c(=O)[nH]c1=O)C(=O)Cn1cnc2c(N)ncnc21)C(=O)Cn1cnc2c(=O)[nH]c(N)nc21)C(=O)Cn1cnc2c(N)ncnc21)C(=O)Cn1ccc(N)nc1=O)C(=O)Cn1cc(C)c(=O)[nH]c1=O)C(=O)Cn1ccc(N)nc1=O)C(=O)Cn1cnc2c(=O)[nH]c(N)nc21)C(=O)Cn1cnc2c(=O)[nH]c(N)nc21)C(=O)Cn1cnc2c(N)ncnc21)C(=O)Cn1ccc(N)nc1=O)C(=O)Cn1ccc(N)nc1=O)C(=O)Cn1ccc(N)nc1=O)C(=O)Cn1cc(C)c(=O)[nH]c1=O` [PNATAR–tat-peptide] yielded a 50% inhibitory concentration (IC50) in experiment [1] of 37 nM.

As for `CC[C@H](C)[C@H](NC(=O)[C@H](CCCCN)NC(=O)[C@@H](NC(=O)[C@H](CCC(N)=O)NC(=O)[C@H](CCCNC(=N)N)NC(=O)[C@@H](N)CSSC[C@H](NC(C)=O)C(=O)NCCN(CC(=O)NCCN(CC(=O)NCCN(CC(=O)NCCN(CC(=O)NCCN(CC(=O)NCCN(CC(=O)NCCN(CC(=O)NCCN(CC(=O)NCCN(CC(=O)NCCN(CC(=O)NCCN(CC(=O)NCCN(CC(=O)NCCN(CC(=O)NCCN(CC(=O)NCCN(CC(=O)NCCN(CC(N)=O)C(=O)Cn1cc(C)c(=O)[nH]c1=O)C(=O)Cn1ccc(N)nc1=O)C(=O)Cn1cc(C)c(=O)[nH]c1=O)C(=O)Cn1cnc2c(N)ncnc21)C(=O)Cn1cnc2c(=O)[nH]c(N)nc21)C(=O)Cn1cnc2c(N)ncnc21)C(=O)Cn1ccc(N)nc1=O)C(=O)Cn1cc(C)c(=O)[nH]c1=O)C(=O)Cn1ccc(N)nc1=O)C(=O)Cn1cnc2c(=O)[nH]c(N)nc21)C(=O)Cn1cnc2c(=O)[nH]c(N)nc21)C(=O)Cn1cnc2c(N)ncnc21)C(=O)Cn1ccc(N)nc1=O)C(=O)Cn1ccc(N)nc1=O)C(=O)Cn1ccc(N)nc1=O)C(=O)Cn1cc(C)c(=O)[nH]c1=O)[C@@H](C)CC)C(=O)N[C@@H](Cc1c[nH]c2ccccc12)C(=O)N[C@@H](Cc1ccccc1)C(=O)N[C@@H](CCC(N)=O)C(=O)N[C@@H](CC(N)=O)C(=O)N[C@@H](CCCNC(=N)N)C(=O)N[C@@H](CCCNC(=N)N)C(=O)N[C@@H](CCSC)C(=O)N[C@@H](CCCCN)C(=O)N[C@@H](Cc1c[nH]c2ccccc12)C(=O)N[C@@H](CCCCN)C(=O)N[C@@H](CCCCN)C(=O)O` [PNATAR–penetratin], the “inhibition of HIV-1 replication” value in experiment [2] is reported as roughly 50%. For the same compound, the “inhibition of HIV-1 replication (words)” value in experiment [2] is “did not inhibit”. Also, the IC50 came out at 800 nM in experiment [2] (VSV-G pseudotyped in CEM cells, 48 h); 800 nM in experiment [2] (read-out: Antiviral efficacy IC50); 28 nM in experiment [1]. In the experiment with CEM cells, the “Hill coefficient (nH) of uptake” value was found to be 1.8.
